Measurements published in ChEMBL document CHEMBL1287672, “Synthesis of new 4-aminoquinolines and quinoline-acridine hybrids as antimalarial agents” (2010).
Values after ≈ are worked out from the molar mass of the structure shown. Active and inactive are the calls of the source. The rule behind the calls is not given here.

Legend:
Plasmodium falciparum = test: Antimalarial activity against Plasmodium falciparum NF 54 assessed as inhibition of maturation into schizont stage after 36 to 40 hrs; format: functional
Method in brief: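 Synchronous ring-stage NF-54 parasites (5% D-sorbitol synchronization) in RPMI-1640 with 25 mM HEPES, 1% D-glucose, 0.23% sodium bicarbonate and 10% heat-inactivated human serum. Start at 1% parasitemia, 3% hematocrit. Compounds tested in duplicate wells, 37 °C, candle jar, 36–40 h. Giemsa-stained smears read by microscopy. MIC is the lowest tested concentration blocking full maturation to schizonts. Chloroquine reference.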

Plasmodium yoelii [1] = test: Antimalarial activity against chloroquine-resistant Plasmodium yoelii infected in Swiss mice (Mus musculus) assessed as suppression of parasitaemia at 50 mg/kg, intraperitoneal for 4 days relative to control; format: functional
Method in brief: (§1)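 Swiss mice were infected on day 0 with 1 × 10^6 RBC parasitized by P. yoelii N-67. Five mice per group were dosed once daily on days 0–3 with a Tween 80 aqueous suspension, given ip in 0.2 mL or orally in 0.1 mL. Parasitemia was read from thin Giemsa smears on day 4. Suppression was calculated from group means as [(C − T)/C] × 100 against untreated controls.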

Plasmodium yoelii [2] = test: Antimalarial activity against chloroquine-resistant Plasmodium yoelii infected in Swiss mice (Mus musculus) assessed as mice (Mus musculus) survival at 50 mg/kg, intraperitoneal for 4 days relative to control; format: functional, organism-based; set-up: dose 50 mg/kg
Method in brief: (§2)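 Swiss mice were inoculated with 1 × 10^6 P. yoelii N-67 parasitized RBC on day 0. Groups of five were dosed once daily on days 0–3 with compound as an aqueous suspension with a few drops of Tween 80. Intraperitoneal doses were given in 0.2 mL and oral doses in 0.1 mL. The read-out was the number of mice alive on day 28.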

Plasmodium yoelii [3] = test: Antimalarial activity against chloroquine-resistant Plasmodium yoelii infected in Swiss mice (Mus musculus) assessed as suppression of parasitaemia at 100 mg/kg, peroral for 4 days relative to control; format: functional; details: route oral; method in brief: as §1
Plasmodium yoelii [4] = test: Antimalarial activity against chloroquine-resistant Plasmodium yoelii infected in Swiss mice (Mus musculus) assessed as suppression of parasitaemia at 25 mg/kg, intraperitoneal for 4 days relative to control; format: functional; method in brief: as §1
Plasmodium yoelii [5] = test: Antimalarial activity against chloroquine-resistant Plasmodium yoelii infected in Swiss mice (Mus musculus) assessed as mice (Mus musculus) survival at 100 mg/kg, peroral for 4 days relative to control; format: functional, organism-based; set-up: dose 100 mg/kg; method in brief: as §2
Plasmodium yoelii [6] = test: Antimalarial activity against chloroquine-resistant Plasmodium yoelii infected in Swiss mice (Mus musculus) assessed as mice (Mus musculus) survival at 25 mg/kg, intraperitoneal for 4 days relative to control; format: functional, organism-based; set-up: dose 25 mg/kg; method in brief: as §2

| Compound | MIC (Plasmodium falciparum) | other results |
| --- | --- | --- |
| Clc1ccc2c(NCCN3CCN(c4ccccn4)CC3)ccnc2c1 | 10 mg/L (≈ 27.2 µM) |  |
| O=[N+]([O-])c1cccnc1N1CCN(CCNc2ccnc3cc(Cl)ccc23)CC1 | 10 mg/L (≈ 24.2 µM) |  |
| N#CC1(c2ccccc2)CCN(CCNc2ccnc3cc(Cl)ccc23)CC1 | 10 mg/L (≈ 25.6 µM) |  |
| COc1ccc2nc3cc(Cl)ccc3c(Nc3cccc(Nc4ccnc5cc(Cl)ccc45)c3)c2c1 | 0.25 mg/L (≈ 0.489 µM) | Activity (Plasmodium yoelii [1]): 100%; Activity (Plasmodium yoelii [2]): inactive |
| COc1ccc2nc3cc(Cl)ccc3c(NCCCN3CCN(c4ccnc5cc(Cl)ccc45)CC3)c2c1 | 1 mg/L (≈ 1.83 µM) |  |
| O=[N+]([O-])c1ccccc1N1CCN(CCNc2ccnc3cc(Cl)ccc23)CC1 | 10 mg/L (≈ 24.3 µM) |  |
| O=[N+]([O-])c1ccccc1N1CCN(CCCNc2ccnc3cc(Cl)ccc23)CC1 | 10 mg/L (≈ 23.5 µM) |  |
| Clc1ccc2c(NCCCN3CCc4ccccc4C3)ccnc2c1 | 0.031 mg/L (≈ 0.0881 µM) | Activity (Plasmodium yoelii [1]): 100%; Activity (Plasmodium yoelii [2]): inactive |
| COc1ccc2nc3cc(Cl)ccc3c(NCCN3CCN(c4ccnc5cc(Cl)ccc45)CC3)c2c1 | 1 mg/L (≈ 1.88 µM) |  |
| O=[N+]([O-])c1cccnc1N1CCN(CCCNc2ccnc3cc(Cl)ccc23)CC1 | 10 mg/L (≈ 23.4 µM) |  |
| Cc1ccc([N+](=O)[O-])c(N2CCN(CCNc3ccnc4cc(Cl)ccc34)CC2)c1 | 10 mg/L (≈ 23.5 µM) |  |
| N#CC1(c2ccccc2)CCN(CCCNc2ccnc3cc(Cl)ccc23)CC1 | 2 mg/L (≈ 4.94 µM) |  |
| Clc1ccc2c(NCCN3CCc4ccccc4C3)ccnc2c1 | 2 mg/L (≈ 5.92 µM) |  |
| Cc1ccc([N+](=O)[O-])c(N2CCN(CCCNc3ccnc4cc(Cl)ccc34)CC2)c1 | 10 mg/L (≈ 22.7 µM) |  |
| Clc1ccc2c(NCCCN3CCN(c4ccccn4)CC3)ccnc2c1 | 0.125 mg/L (≈ 0.327 µM) | Activity (Plasmodium yoelii [3]): 100%; Activity (Plasmodium yoelii [1]): 100%; Activity (Plasmodium yoelii [4]): 100%; Activity (Plasmodium yoelii [5]): Active; Activity (Plasmodium yoelii [2]): Active; Activity (Plasmodium yoelii [6]): Active |
| COc1ccc2nc3cc(Cl)ccc3c(Nc3ccc(Nc4ccnc5cc(Cl)ccc45)cc3)c2c1 | 0.5 mg/L (≈ 0.978 µM) |  |
| CCN(CC)CCCC(C)Nc1ccnc2cc(Cl)ccc12 (configuration not stated) [CHLOROQUINE] | 0.125 mg/L (≈ 0.391 µM) |  |
